Publication PMC4857762 (Journal of pharmaceutical sciences, 2016)

Assays:
Caco-2 cell monolayers = test: Transepithelial transport across Caco-2 cell monolayers; settings: AP-BL
[1] = In situ single-pass intestinal perfusion; settings: male, BALB/c, mouse, other: in situ single-pass intestinal (jejunal) perfusion, pH 6
pepsin = pepsin (Sus scrofa, UniProt P00791); test: Hydrolysis in pH 1.2 SGF with pepsin; format: in vitro ADME; settings: 37 °C, stable = no decrease in area by HPLC after 2 h
pancreatin = test: Hydrolysis in buffers / SIF with pancreatin; format: in vitro ADME
Caco-2 cell homogenates = test: Hydrolysis in Caco-2 cell homogenates; format: in vitro ADME, Human; settings: Caco-2 Cell homogenates (pH 6.0), 500 μg/mL protein, 37 °C
HepG2 cell homogenates = test: Hydrolysis in HepG2 cell homogenates; format: in vitro ADME, human; settings: HepG2 Cell homogenates (pH 6.0), 500 μg/mL protein, 37 °C
hPEPT1 = target: T1, hPEPT1 (Homo sapiens, UniProt P46059); test: Uptake in Xenopus laevis oocytes expressing hPEPT1; format: cell-based; settings: 50 μM, pH 6.0, 30 min, room temperature
T1 sequence (P46059 1-708): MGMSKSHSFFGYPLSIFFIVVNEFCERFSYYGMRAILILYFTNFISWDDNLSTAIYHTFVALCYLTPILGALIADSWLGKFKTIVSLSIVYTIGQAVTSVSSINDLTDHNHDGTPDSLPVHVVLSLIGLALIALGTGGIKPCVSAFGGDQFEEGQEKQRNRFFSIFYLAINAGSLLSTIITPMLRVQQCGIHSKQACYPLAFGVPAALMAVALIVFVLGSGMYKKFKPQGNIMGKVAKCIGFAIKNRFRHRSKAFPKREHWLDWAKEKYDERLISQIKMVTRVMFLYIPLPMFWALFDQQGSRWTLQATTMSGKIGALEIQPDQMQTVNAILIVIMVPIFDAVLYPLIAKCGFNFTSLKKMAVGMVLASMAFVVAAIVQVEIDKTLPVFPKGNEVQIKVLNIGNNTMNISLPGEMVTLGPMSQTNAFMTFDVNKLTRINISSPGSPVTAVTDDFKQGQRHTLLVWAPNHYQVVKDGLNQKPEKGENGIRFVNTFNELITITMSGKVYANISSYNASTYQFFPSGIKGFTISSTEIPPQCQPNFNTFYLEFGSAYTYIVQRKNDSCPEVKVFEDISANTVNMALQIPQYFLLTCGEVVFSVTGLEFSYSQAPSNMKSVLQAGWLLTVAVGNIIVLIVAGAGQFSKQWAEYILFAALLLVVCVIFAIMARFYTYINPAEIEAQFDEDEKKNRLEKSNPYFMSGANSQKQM
In short: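 Oocytes injected with hPEPT1 cRNA, with water-injected oocytes as controls. Uptake at room temperature, pH 6.0, in modified Barth's solution (96 mM NaCl, 10 mM HEPES), 50 μM for 30 min; time course up to 3 h; 50–5000 μM for 3 h. Gly-Sar (1, 20 mM) competition expressed as % of uptake without Gly-Sar. Mean ± SEM, 8–13 experiments.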

Caco-2 cells = test: Intracellular accumulation into Caco-2 cells after transport study; format: in vitro ADME, Human; settings: Caco-2 cell lysate after 2 h transport study with the prodrug
[2] = system: Wild-type mice intestinal tissue homogenates; settings: mouse, tissue homogenate, pH 6
[3] = system: BPHL knock-out mice intestinal tissue homogenates; settings: mouse, tissue homogenate, pH 6
[4] = Chemical stability in buffers at 37 °C
mouse jejunum = test: In situ single-pass intestinal perfusion; settings: mouse proximal jejunum, 0.1 mM, pH 6.0
in vitro [5] = settings: male, mouse, tissue homogenate, pH 6
in vitro [6] = settings: male, BPHL knock-out, mouse, tissue homogenate, pH 6
[7] = given as the ethyl ester prodrug oseltamivir; cited from earlier work

pepsin, sequence (P00791 60-385): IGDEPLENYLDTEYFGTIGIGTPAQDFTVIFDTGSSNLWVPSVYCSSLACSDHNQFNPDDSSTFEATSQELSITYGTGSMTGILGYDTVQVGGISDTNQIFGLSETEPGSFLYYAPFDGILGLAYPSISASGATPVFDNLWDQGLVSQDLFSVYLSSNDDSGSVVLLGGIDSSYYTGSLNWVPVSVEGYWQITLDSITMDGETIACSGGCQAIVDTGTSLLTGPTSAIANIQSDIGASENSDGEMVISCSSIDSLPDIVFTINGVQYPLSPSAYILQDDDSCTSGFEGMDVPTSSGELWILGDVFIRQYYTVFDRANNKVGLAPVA

COCCc1ccc(OCC(O)CNC(C)C)cc1 (centres unmarked) [metoprolol]
Papp relative to that of the prodrug GOC-ISP-Val (Caco-2 cell monolayers; 0.2 mM): 1.7 times higher | Papp at 1.5 h, 0.1 mM [1]: 53.8 ± 16.8 ×10⁻⁶ cm/s

CCC(CC)O[C@@H]1C=C(C(=O)O)C[C@H](NC(=N)N)[C@H]1NC(C)=O [GOC]
Half-life (t1/2) (pepsin): stable ^b | Half-life (t1/2) (pancreatin; pH 4.5 Acetate buffer with pancreatin): stable ^b | Half-life (t1/2) (pancreatin; pH 5.5 Acetate buffer with pancreatin): stable ^b | Half-life (t1/2) (pancreatin; pH 6.0 MES buffer with pancreatin): stable ^b | Half-life (t1/2) (pancreatin; pH 6.8 SIF with pancreatin): stable ^b | Half-life (t1/2) (Caco-2 cell homogenates): stable ^b | Half-life (t1/2) (HepG2 cell homogenates): stable ^b | Uptake in hPEPT1 cRNA-injected oocytes versus water-injected control oocytes (hPEPT1): no increase in uptake | Amount in cells (share of accumulated species after GOC-ISP-Val transport study) (Caco-2 cells): 49.2% | Half-life (t1/2) [2]: stable ^b | Half-life (t1/2) [3]: stable ^b | Half-life (t1/2) ([4]; pH 1.2 SGF without pepsin, 0.2 mM, stable = no decrease in area by HPLC after 2 h): stable ^b | Half-life (t1/2) ([4]; pH 4.5 Acetate buffer): stable ^b | Half-life (t1/2) ([4]; pH 5.5 Acetate buffer): stable ^b | Half-life (t1/2) ([4]; pH 6.0 MES buffer): stable ^b | Half-life (t1/2) ([4]; pH 7.4 Phosphate buffer): stable ^b | Apparent permeability (Papp) (Caco-2 cell monolayers; apical pH 6.0 / basolateral pH 7.4, 37 °C): 7.98±4.61 x 10^−7 cm/s | Effective permeability (Peff) (mouse jejunum): approximately zero

CC(C)[C@H](N)C(=O)OCCOCn1cnc2c(=O)[nH]c(N)nc21 [valacyclovir]
half-life (in vitro [5]): 1.58 h | half-life (in vitro [6]): 3.12 h

CCC(CC)O[C@@H]1C=C(C(=O)O)C[C@H](N)[C@H]1NC(C)=O [oseltamivir carboxylate]
Oral bioavailability [7]: about 80%
